How the values were obtained:
[1] = system: MCF7; assay: Antiproliferative activity against human MCF7 cells after 48 hrs by resazurin reduction test; format: functional, cell-based; conditions: MCF7, 48 h
Method in brief: (§1)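 MCF 7 and PA 1 cells were kept as monolayers in MEM with 10% fetal calf serum, 1 mM pyruvate, vitamins, non-essential amino acids and gentamicin, at 37 °C and 5% CO₂. Cells were seeded at 5 × 10³ per well, left 16 h, then exposed continuously for 48 h; DMSO was 0.5% (v/v).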

[2] = system: PA-1; assay: Antiproliferative activity against human PA1 cells after 48 hrs by resazurin reduction test; format: functional, cell-based; conditions: PA-1, 48 h
Method in brief: as §1, with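 “(v/v). Resazurin in serum- and phenol red-free MEM was added for 1 h at 37 °C, fluorescence read at ex 530/em 590 nm, and IC₅₀ taken from blank-corrected percent-of-control curves.” for “(v/v).”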

[3] = Antiproliferative activity against human fibroblasts after 48 hrs by resazurin reduction test; format: cell-based; conditions: Fibroblast
[4] = Stability of the compound assessed as degradation half life in presence of plasma at 37 degC by HPLC analysis; format: ADME, cell-free
Method in brief: (§2)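 Each compound came from a 10 mM stock in methanol or methanol/acetonitrile 85:15, diluted 1:10 into PBS, MEM or human plasma and held at 37 ± 2 °C. Aliquots taken over time were quenched with equal-volume 10 mM ammonium formate pH 3, centrifuged, filtered, diluted 3:10 and run on gradient HPLC-UV (ammonium formate pH 3/acetonitrile; 264/258 nm). Half-lives came from log concentration versus time plots, usually in triplicate.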

[5] = Stability of the compound in MEM assessed as degradation half life at 37 degC by HPLC analysis; format: physicochemical; method in brief: as §2
[6] = Stability of the compound in PBS buffer assessed as degradation half life at 37 degC by HPLC analysis; format: physicochemical; method in brief: as §2

SMILES	IC50 [1]	IC50 [2]	IC50 [3]	half-life [4]	half-life [5]	half-life [6]
CC(=O)OC[C@H]1O[C@@H](n2cc(F)c(=O)[nH]c2=O)[C@H](F)[C@@H](OC(C)=O)[C@@H]1OC(C)=O	> 50 µM	> 50 µM	> 50 µM	–	–	–
CC(=O)OC[C@H]1O[C@@H](NC(=O)Cn2cc(F)c(=O)[nH]c2=O)[C@H](F)[C@@H](OC(C)=O)[C@@H]1OC(C)=O	> 50 µM	> 50 µM	> 50 µM	–	–	–
CC(=O)OC[C@H]1O[C@@H](NC(=O)CNC(=O)n2cc(F)c(=O)[nH]c2=O)[C@H](F)[C@@H](OC(C)=O)[C@@H]1OC(C)=O	11 µM	3 µM	6.4 µM	6 min	2 min	3 min
CC(=O)OC[C@H]1O[C@@H](NC(=O)CCCNC(=O)n2cc(F)c(=O)[nH]c2=O)[C@H](F)[C@@H](OC(C)=O)[C@@H]1OC(C)=O	23 µM	6 µM	15 µM	10 min	6 min	8 min
CC(=O)OC[C@H]1O[C@@H](NC(=O)CCCCCNC(=O)n2cc(F)c(=O)[nH]c2=O)[C@H](F)[C@@H](OC(C)=O)[C@@H]1OC(C)=O	8.1 µM	4 µM	5 µM	17 min	8 min	11 min
CC(=O)OC[C@H]1O[C@@H](NC(=O)CCCN(C)C(=O)n2cc(F)c(=O)[nH]c2=O)[C@H](F)[C@@H](OC(C)=O)[C@@H]1OC(C)=O	> 50 µM	> 50 µM	> 50 µM	–	–	–
CC(=O)OC[C@H]1O[C@@H](Oc2ccc(N(C)C(=O)n3cc(F)c(=O)[nH]c3=O)cc2)[C@H](F)[C@@H](OC(C)=O)[C@@H]1OC(C)=O	> 50 µM	> 50 µM	> 50 µM	–	–	–
O=c1[nH]cc(F)c(=O)[nH]1 [FLUOROURACIL]	–	5 µM	11 µM	–	–	–
